Four compounds from ChEMBL document CHEMBL2331346, “Isolation and characterization of unusual hydrazides from Streptomyces sp. impact of the cultivation support and extraction procedure” (J Nat Prod, 2013) can be followed below.

For one assay, the system named is KB. Nature of the assay: Cytotoxicity against human KB cells assessed as inhibition of cell proliferation after 72 hrs by […] assay. Format: functional, cell-based. The method, boiled down: (§1)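 Cells were grown in D-MEM with 10% fetal calf serum plus penicillin, streptomycin and fungizone, then plated in 96-well plates. After 24 h growth they were treated from 100 μM to 10 nM, with compounds in DMSO (final DMSO 1% to 3%). MTS reagent was added at 72 h and absorbance read at 490 nm versus untreated cells. IC50 came from separate duplicate experiments.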
In general terms: Tetrazolium dyes change colour on reduction, which living cells bring about.

Another assay has as its system HT-29. As to the kind of experiment: Cytotoxicity against human HT-29 cells assessed as inhibition of cell proliferation after 72 hrs by […]. It counts as functional, cell-based. In a few lines: as §1
In the next assay the test system is Bacillus subtilis. Nature of the assay: Antibacterial activity against Bacillus subtilis ATCC 6633 by disk inhibition zone method. Format: functional, organism-based. In a few lines: (§2)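 Disk inhibition zone method against the three strains. Reference antibiotics were gentamicin at 10 μg and chloramphenicol at 30 μg. Inhibition zones were compared with these disks.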

A further assay has as its system BL-21. As to the kind of experiment: (§3) Inhibition of His-tagged Escherichia coli DnaG primase expressed in Escherichia coli BL-21 cells assessed as inhibition of RNA synthesis complementary to ssDNA using rNTPs measured after 5 mins by microplate spectrofluorometer analysis.
The test system of a further assay is Micrococcus luteus. Nature of the assay: Antibacterial activity against Micrococcus luteus ATCC 10240 by disk inhibition zone method. It counts as functional, organism-based. The method, boiled down:
as §2

The test system of the next assay is MCF7. Nature of the assay: Cytotoxicity against human MCF7 cells assessed as inhibition of cell proliferation after 72 hrs by […]. It counts as functional, cell-based. The method, boiled down: as §1
In a further assay the test system is HCT-116. Nature of the assay: Cytotoxicity against human HCT116 cells assessed as inhibition of cell proliferation after 72 hrs by […]. Format: functional, cell-based. As to conditions: for IC50: HCT-116, 72 h. The method, boiled down:
as §1

A further assay deals with Escherichia coli. Nature of the assay: Antibacterial activity against Escherichia coli ATCC 25922 by disk inhibition zone method. It counts as functional, organism-based. In a few lines: as §2
A further assay deals with MDA-MB-231. Nature of the assay: Cytotoxicity against human MDA231 cells assessed as inhibition of cell proliferation after 72 hrs by […]. Format: functional, cell-based. In a few lines: as §1
Assay [1] can be described thus: as §3.

Calls of active or inactive are those of the source. No cut-off for these calls is given here.

Regarding `CCCC/C=C/N(NC(C)=O)C(=O)CO`, the inhibition result in the assay with KB, in the assay with HT-29, with BL-21, in the assay with MCF7, in the assay with HCT-116 and in the assay on MDA-MB-231 was “inactive” each time. Besides, the outcome with Bacillus subtilis, in the assay on Micrococcus luteus and in the assay with Escherichia coli was inactive.

Take `CCCC[C@H]1ON(C(=O)CCC2=CCOC2=O)N=C(C)O[C@H]1O` (mixture of isomers): the inhibition result in the assay on KB, with HT-29, with BL-21, in the assay with MCF7, in the assay on HCT-116 and in the assay with MDA-MB-231 was “inactive” each time. Further, the result in the assay on Bacillus subtilis, in the assay with Micrococcus luteus and in the assay on Escherichia coli was inactive.

One may read the IC50 as the point on the concentration scale where inhibition reaches its midpoint. Turning to `CC(=O)O[C@@]12CO[C@@H]1C[C@H](O)[C@@]1(C)C(=O)[C@H](O)C3=C(C)[C@@H](OC(=O)[C@H](O)[C@@H](NC(=O)OC(C)(C)C)c4ccccc4)C[C@@](O)([C@@H](OC(=O)c4ccccc4)[C@H]21)C3(C)C` [DOCETAXEL], the IC50 stood at 0.25 nM with KB and 50 nM in the assay with HCT-116.

Take `CCCC/C=C\N(NC(C)=O)C(=O)C(CO)/N=[N+](\[O-])CCCCCC` (configuration not stated) [GERALCIN C]: the results for the IC50 (in the assay with KB; in assay [1]; in the assay with HCT-116) were 800 nM, 700000 nM and 800 nM, respectively. The outcome in the assay with Bacillus subtilis, in the assay with Micrococcus luteus and in the assay on Escherichia coli was inactive. Moreover, the inhibition result in the assay on BL-21 was “Dose-dependent effect”.
